Data as given in ChEMBL document CHEMBL1641579, “Synthesis and biological evaluation of 7-substituted-1-(3-bromophenylamino)isoquinoline-4-carbonitriles as inhibitors of myosin light chain kinase and epidermal growth factor receptor” (Bioorg Med Chem, 2011).

Key:
[1] = molecular target: RAC-beta serine/threonine-protein kinase (Homo sapiens) (UniProt P31751); assay: Inhibition of PKBbeta assessed as residual activity at 10 uM
Summary of the method: (§1)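 Panel screen by radioactive kinase assay at a single inhibitor concentration. Score is the percent activity remaining relative to DMSO controls (100%).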

[2] = molecular target: Serine/threonine-protein kinase N2 (Homo sapiens) (UniProt Q16513); assay: Inhibition of PRK2 assessed as residual activity at 10 uM; summary of the method: as §1
Sequence of Serine/threonine-protein kinase N2 (Homo sapiens) (Q16513 whole entry, looked up): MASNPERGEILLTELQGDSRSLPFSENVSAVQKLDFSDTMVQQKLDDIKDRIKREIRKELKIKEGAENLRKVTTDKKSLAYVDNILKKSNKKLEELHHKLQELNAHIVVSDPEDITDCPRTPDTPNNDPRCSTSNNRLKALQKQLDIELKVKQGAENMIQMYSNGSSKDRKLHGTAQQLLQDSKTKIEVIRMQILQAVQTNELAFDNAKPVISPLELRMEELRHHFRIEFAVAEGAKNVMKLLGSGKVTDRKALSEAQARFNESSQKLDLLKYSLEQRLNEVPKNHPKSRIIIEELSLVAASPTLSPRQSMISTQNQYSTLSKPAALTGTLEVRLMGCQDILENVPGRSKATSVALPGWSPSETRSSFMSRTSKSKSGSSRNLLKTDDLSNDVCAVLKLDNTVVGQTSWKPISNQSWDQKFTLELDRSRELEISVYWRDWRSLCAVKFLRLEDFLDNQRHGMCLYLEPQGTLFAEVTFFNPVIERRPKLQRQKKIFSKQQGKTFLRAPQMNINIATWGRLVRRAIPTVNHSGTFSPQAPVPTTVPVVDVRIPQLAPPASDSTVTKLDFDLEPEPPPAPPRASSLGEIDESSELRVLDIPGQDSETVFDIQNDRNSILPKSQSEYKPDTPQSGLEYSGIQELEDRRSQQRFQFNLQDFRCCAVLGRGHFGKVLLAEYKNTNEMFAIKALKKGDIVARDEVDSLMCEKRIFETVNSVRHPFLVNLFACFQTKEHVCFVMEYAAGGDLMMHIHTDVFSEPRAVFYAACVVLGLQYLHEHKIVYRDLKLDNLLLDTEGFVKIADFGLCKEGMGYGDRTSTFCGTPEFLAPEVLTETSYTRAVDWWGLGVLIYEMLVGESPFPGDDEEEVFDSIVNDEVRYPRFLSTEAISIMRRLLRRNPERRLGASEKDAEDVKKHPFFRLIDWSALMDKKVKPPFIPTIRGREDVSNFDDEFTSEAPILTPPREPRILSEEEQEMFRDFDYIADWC

[3] = molecular target: MAP kinase-interacting serine/threonine-protein kinase 2 (Homo sapiens) (UniProt Q9HBH9); assay: Inhibition of MNK2 assessed as residual activity at 10 uM; summary of the method: as §1
Sequence of MAP kinase-interacting serine/threonine-protein kinase 2 (Homo sapiens) (Q9HBH9 whole entry, looked up): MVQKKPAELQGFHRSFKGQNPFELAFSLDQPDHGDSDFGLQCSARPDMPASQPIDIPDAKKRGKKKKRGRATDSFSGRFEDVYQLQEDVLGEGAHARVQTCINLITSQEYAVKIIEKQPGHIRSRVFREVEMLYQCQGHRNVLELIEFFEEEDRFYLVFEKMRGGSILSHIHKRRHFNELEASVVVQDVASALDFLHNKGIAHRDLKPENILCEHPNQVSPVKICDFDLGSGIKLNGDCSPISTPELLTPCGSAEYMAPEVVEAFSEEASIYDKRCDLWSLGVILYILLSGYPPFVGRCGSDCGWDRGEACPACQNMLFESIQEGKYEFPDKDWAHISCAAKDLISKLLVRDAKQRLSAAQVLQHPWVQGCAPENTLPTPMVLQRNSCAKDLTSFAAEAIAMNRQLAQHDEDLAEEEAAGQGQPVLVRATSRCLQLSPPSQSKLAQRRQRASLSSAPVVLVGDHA

[4] = molecular target: Protein kinase C alpha type (Homo sapiens) (UniProt P17252); assay: Inhibition of PKCalpha assessed as residual activity at 10 uM; summary of the method: as §1
[5] = molecular target: T1, Serine/threonine-protein kinase BRSK1 (Homo sapiens) (UniProt Q8TDC3); assay: Inhibition of BRSK1 assessed as residual activity at 10 uM
T1 sequence (whole entry): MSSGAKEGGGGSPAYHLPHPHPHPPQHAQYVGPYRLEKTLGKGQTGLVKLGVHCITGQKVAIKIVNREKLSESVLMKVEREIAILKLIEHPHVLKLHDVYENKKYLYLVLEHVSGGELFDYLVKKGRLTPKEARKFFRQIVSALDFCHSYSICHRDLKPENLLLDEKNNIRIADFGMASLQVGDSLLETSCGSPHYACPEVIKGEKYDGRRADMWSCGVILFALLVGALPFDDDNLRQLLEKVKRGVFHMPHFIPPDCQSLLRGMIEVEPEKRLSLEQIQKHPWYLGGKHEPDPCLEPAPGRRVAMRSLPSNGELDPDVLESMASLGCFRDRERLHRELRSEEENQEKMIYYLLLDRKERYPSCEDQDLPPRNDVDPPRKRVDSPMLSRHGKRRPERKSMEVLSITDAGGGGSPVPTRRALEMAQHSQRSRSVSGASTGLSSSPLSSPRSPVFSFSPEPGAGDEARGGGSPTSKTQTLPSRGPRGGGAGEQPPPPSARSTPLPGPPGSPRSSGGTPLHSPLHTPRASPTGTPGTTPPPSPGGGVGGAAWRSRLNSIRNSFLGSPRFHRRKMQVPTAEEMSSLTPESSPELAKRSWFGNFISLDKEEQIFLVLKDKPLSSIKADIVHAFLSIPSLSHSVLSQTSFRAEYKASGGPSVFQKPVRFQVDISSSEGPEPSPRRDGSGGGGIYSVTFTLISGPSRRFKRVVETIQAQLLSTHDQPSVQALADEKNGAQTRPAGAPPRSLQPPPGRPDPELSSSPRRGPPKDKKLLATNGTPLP
Summary of the method: (§2)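 Kinase panel screen run as a radioactive activity assay at single compound concentration. Score reported as percent activity remaining relative to DMSO controls (100%).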

[6] = molecular target: Insulin receptor (Homo sapiens) (UniProt P06213); assay: Inhibition of IR assessed as residual activity at 10 uM; summary of the method: as §2
[7] = molecular target: T2, Serine/threonine-protein kinase Nek2 (Homo sapiens) (UniProt P51955); assay: Inhibition of NEK2A assessed as residual activity at 10 uM; summary of the method: as §1
T2 sequence (whole entry): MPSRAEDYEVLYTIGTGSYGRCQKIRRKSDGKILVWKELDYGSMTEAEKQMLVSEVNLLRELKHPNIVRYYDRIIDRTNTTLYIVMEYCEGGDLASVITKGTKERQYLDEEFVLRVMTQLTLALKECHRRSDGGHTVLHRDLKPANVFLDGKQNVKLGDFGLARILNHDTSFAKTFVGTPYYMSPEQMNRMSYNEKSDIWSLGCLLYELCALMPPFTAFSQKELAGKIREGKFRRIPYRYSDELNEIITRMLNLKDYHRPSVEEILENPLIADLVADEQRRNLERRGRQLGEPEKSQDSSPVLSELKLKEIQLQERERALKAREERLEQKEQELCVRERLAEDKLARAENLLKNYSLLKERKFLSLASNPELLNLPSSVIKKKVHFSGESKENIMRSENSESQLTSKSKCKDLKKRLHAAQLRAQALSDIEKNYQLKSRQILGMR

[8] = molecular target: Receptor-interacting serine/threonine-protein kinase 2 (Homo sapiens) (UniProt O43353); assay: Inhibition of RIPK2 assessed as residual activity at 10 uM; summary of the method: as §1
Sequence of Receptor-interacting serine/threonine-protein kinase 2 (Homo sapiens) (O43353 whole entry): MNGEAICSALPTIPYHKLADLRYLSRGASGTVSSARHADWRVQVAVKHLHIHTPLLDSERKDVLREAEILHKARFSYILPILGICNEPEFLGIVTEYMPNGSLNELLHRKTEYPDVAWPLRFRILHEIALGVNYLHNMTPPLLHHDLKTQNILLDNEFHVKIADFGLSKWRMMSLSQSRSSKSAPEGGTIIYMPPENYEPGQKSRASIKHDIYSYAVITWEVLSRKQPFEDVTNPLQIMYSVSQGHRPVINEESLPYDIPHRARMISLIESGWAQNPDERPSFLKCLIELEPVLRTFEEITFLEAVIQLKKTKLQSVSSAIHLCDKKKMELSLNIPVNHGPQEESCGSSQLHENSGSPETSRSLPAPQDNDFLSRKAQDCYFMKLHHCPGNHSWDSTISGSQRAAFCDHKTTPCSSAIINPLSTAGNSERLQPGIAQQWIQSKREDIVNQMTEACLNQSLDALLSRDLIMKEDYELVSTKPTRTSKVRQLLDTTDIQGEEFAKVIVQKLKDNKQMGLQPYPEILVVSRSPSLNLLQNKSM

[9] = molecular target: Tyrosine-protein kinase SYK (Homo sapiens) (UniProt P43405); assay: Inhibition of SYK assessed as residual activity at 10 uM; summary of the method: as §1
[10] = molecular target: Insulin-like growth factor 1 receptor (Homo sapiens) (UniProt P08069); assay: Inhibition of IGF1R assessed as residual activity at 10 uM; summary of the method: as §2
Sequence of Insulin-like growth factor 1 receptor (Homo sapiens) (P08069 31-736 limits assumed): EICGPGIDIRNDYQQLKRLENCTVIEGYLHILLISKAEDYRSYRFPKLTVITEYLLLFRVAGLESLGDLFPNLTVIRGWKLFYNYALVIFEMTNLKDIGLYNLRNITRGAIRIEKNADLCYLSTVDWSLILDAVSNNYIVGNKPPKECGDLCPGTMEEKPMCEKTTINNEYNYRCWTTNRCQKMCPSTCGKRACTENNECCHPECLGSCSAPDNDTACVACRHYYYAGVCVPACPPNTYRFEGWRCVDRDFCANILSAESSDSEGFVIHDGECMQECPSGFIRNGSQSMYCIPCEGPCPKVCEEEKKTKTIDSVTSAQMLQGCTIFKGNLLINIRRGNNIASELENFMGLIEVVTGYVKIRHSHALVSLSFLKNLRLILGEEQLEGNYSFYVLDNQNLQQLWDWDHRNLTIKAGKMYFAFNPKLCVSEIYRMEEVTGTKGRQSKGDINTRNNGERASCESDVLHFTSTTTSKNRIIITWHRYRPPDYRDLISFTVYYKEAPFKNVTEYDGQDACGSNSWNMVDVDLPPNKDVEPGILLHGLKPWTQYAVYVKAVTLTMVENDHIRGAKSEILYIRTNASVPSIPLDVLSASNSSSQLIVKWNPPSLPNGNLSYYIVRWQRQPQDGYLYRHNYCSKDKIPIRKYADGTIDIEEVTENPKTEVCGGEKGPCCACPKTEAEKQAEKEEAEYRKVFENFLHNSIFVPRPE
Sequence of Insulin-like growth factor 1 receptor (Homo sapiens) (P08069 741-1367 limits assumed): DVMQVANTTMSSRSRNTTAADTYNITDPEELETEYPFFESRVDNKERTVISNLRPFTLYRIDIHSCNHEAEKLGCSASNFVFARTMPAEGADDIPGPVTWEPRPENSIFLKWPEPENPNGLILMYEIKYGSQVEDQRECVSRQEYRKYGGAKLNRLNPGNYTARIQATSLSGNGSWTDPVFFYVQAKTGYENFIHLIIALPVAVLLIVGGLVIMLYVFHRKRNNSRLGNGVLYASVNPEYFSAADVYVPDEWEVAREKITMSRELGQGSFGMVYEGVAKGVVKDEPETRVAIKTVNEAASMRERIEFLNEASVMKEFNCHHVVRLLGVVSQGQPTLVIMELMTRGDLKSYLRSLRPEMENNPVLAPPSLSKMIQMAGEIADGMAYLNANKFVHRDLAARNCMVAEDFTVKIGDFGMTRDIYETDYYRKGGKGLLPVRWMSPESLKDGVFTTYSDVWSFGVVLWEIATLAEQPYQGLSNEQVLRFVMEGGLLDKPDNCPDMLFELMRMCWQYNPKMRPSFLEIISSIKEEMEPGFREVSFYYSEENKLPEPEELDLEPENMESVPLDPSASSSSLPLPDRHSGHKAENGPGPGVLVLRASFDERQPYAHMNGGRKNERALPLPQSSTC

[11] = molecular target: Maternal embryonic leucine zipper kinase (Homo sapiens) (UniProt Q14680); assay: Inhibition of MELK assessed as residual activity at 10 uM; summary of the method: as §2
[12] = molecular target: T3, Inhibitor of nuclear factor kappa-B kinase subunit beta (Homo sapiens) (UniProt O14920); assay: Inhibition of IKK-beta assessed as residual activity at 10 uM; summary of the method: as §2
T3 sequence (whole entry): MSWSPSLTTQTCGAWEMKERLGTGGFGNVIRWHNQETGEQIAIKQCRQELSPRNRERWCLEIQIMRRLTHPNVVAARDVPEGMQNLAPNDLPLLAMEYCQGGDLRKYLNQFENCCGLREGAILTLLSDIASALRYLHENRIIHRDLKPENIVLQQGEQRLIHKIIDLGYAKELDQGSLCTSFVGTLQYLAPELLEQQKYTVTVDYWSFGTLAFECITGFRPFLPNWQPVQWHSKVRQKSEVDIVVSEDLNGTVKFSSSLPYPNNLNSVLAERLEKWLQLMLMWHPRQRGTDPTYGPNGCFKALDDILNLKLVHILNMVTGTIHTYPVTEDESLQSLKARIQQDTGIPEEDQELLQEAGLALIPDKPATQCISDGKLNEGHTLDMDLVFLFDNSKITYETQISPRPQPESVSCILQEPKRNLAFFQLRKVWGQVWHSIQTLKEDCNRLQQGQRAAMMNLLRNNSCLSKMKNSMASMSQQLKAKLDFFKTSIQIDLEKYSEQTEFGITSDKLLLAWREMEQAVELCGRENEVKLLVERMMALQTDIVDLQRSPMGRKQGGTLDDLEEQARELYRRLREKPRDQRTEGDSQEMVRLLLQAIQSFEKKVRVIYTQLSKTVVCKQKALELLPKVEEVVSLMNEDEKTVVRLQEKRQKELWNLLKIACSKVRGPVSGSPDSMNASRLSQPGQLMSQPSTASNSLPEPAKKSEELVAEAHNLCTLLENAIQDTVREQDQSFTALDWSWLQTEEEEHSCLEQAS

[13] = molecular target: Tyrosine-protein kinase Yes (Homo sapiens) (UniProt P07947); assay: Inhibition of YES1 assessed as residual activity at 10 uM; summary of the method: as §1
Sequence of Tyrosine-protein kinase Yes (Homo sapiens) (P07947 2-543 limits assumed): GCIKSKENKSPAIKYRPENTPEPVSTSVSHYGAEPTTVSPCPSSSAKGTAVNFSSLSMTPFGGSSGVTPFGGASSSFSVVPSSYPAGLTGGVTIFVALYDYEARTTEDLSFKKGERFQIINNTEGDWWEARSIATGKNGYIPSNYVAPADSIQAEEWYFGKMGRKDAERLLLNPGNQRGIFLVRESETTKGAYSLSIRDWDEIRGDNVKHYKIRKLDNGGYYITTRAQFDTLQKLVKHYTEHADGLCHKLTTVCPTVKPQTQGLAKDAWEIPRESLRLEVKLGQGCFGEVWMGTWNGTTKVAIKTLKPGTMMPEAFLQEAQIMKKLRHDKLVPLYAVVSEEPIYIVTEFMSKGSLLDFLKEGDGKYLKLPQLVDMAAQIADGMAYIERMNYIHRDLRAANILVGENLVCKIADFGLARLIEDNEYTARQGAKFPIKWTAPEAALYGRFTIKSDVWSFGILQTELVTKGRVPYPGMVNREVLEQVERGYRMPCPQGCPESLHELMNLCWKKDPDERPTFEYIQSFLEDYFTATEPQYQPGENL

Sequence of RAC-beta serine/threonine-protein kinase (Homo sapiens) (P31751 whole entry): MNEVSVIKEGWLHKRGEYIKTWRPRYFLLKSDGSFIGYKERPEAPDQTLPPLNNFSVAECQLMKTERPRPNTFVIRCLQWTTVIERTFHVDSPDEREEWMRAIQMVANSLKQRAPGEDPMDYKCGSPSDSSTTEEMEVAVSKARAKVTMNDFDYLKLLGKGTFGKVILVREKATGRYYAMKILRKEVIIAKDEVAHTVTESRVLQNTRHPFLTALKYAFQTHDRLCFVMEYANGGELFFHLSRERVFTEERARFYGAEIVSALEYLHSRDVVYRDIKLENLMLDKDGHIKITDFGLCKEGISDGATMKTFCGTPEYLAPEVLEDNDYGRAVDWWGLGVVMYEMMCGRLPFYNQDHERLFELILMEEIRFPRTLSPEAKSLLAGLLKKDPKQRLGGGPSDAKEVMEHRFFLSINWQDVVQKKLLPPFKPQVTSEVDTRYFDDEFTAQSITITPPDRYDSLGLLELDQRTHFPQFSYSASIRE

Compound	Activity [1] [%]	Activity [2] [%]	Activity [3] [%]	Activity [4] [%]	Activity [5] [%]	Activity [6] [%]	Activity [7] [%]	Activity [8] [%]	Activity [9] [%]	Activity [10] [%]	Activity [11] [%]	Activity [12] [%]	Activity [13] [%]
CN(C)C/C=C/C(=O)Nc1ccc2c(C#N)cnc(Nc3cccc(Br)c3)c2c1	37	100	92	69	95	77	98	79	61	73	75	79	32
CN1CCN(CCC(=O)Nc2ccc3c(C#N)cnc(Nc4cccc(Br)c4)c3c2)CC1	87	90	85	71	89	95	100	66	77	65	89	88	36
CN(C)CCCC(=O)Nc1ccc2c(C#N)cnc(Nc3cccc(Br)c3)c2c1	85	98	100	70	66	93	100	82	64	59	80	84	36
